According to ChEMBL document CHEMBL4699542, “Design and synthesis of novel methoxypyridine-derived gamma-secretase modulators” (Bioorg Med Chem, 2020):
Values after ≈ are worked out from the molar mass of the structure shown.

Assays:
Gamma-secretase [1] = assay: Inhibition of gamma secretase in human H4 cells overexpressing APP751 transfected with Myc-tagged Notch assessed as accumulation of Notch substrate at 100 to 300 nM incubated for 24 hrs by Western blot analysis; format: cell-based; conditions: h4, 24 h, 0.3 µM, dose 100-300 nM
Method in brief: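 H4 neuroglioma cells stably overexpressing human APP751 were transfected with Myc-tagged NΔE Notch, then treated 24 h with 1 or 10 μM modulator, 100 or 300 nM DAPT, or vehicle. Cells harvested 48 h post-transfection. Western blot with anti-Myc detected NΔE and NICD; β-actin served as loading control.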

[2] = Kinetic aqueous solubility of the compound in pH 7.4 PBS buffer by UV/Visible absorbance analysis; format: physicochemical; conditions: read-out: Kinetic_solubility
Method in brief: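 Kinetic solubility determined in PBS at pH 7.4 by UV/Vis absorbance, reported in μM.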

Gamma-secretase [3] = assay: Modulation of gamma secretase in human SH-SY5Y cells overexpressing wild type APP751 assessed as inhibition of amyloid beta (35 to 42 residues) formation incubated for overnight by ELISA; format: cell-based
Method in brief: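 SHSY5Y-APP751 cells plated at 75K/well and incubated overnight at 37 °C, then treated 24 h over 10 concentrations ([…]–10 μM, 1:3.16 steps, in duplicate). Medium Aβ42 measured by sandwich ELISA (Aβ35–42 capture, AP-conjugated Aβ1–12 detection, CDP-Star luminescence) against an Aβ42 standard curve.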

[4] = Metabolic stability in human liver microsomes assessed as parent compound remaining at 1 uM incubated for 30 mins; format: ADME, Microsome; conditions: microsomes, 0.5 h, 1 µM
Method in brief: (§1)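 Test compound at 1 μM incubated 30 min with human, rat or mouse liver microsomes (1 mg/mL); parent remaining expressed as %.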

[5] = Metabolic stability in rat liver microsomes assessed as parent compound remaining at 1 uM incubated for 30 mins; format: ADME, Microsome; conditions: 0.5 h; method in brief: as §1
[6] = Metabolic stability in mouse liver microsomes assessed as parent compound remaining at 1 uM incubated for 30 mins; format: ADME, Microsome; conditions: 0.5 h; method in brief: as §1
Cytochrome P450 3A4 = Cytochrome P450 3A4 (Homo sapiens, UniProt P08684); assay: Inhibition of recombinant CYP3A4 (unknown origin) by fluorescence-based assay; format: ADME
Cytochrome P450 1A2 = target: T1, Cytochrome P450 1A2 (Homo sapiens, UniProt P05177); assay: Inhibition of recombinant CYP1A2 (unknown origin) by fluorescence-based assay; format: ADME
T1 sequence (P05177 whole entry): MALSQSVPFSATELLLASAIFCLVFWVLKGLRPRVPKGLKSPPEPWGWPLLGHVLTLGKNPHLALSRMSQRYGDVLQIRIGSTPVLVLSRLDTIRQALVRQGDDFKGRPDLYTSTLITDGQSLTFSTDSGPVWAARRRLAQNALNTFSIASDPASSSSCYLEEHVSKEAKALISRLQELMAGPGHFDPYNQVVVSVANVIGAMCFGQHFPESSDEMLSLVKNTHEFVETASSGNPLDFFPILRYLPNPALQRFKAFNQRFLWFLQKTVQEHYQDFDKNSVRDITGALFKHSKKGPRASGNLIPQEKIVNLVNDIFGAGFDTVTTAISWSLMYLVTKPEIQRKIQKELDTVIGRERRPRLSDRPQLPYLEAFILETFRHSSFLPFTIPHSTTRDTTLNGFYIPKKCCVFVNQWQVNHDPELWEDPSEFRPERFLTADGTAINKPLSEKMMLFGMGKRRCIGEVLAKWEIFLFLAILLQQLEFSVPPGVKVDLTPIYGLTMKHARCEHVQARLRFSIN
Method in brief: (§2)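 Recombinant CYP isoforms (five tested) screened for inhibition in fluorescence-based assays; IC50 in μM.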

Cytochrome P450 2C9 = Cytochrome P450 2C9 (Homo sapiens, UniProt P11712); assay: Inhibition of recombinant CYP2C9 (unknown origin) by fluorescence-based assay; format: ADME; method in brief: as §2
Cytochrome P450 2C19 = Cytochrome P450 2C19 (Homo sapiens, UniProt P33261); assay: Inhibition of recombinant CYP2C19 (unknown origin) by fluorescence-based assay; format: ADME; method in brief: as §2
Cytochrome P450 2D6 = Cytochrome P450 2D6 (Homo sapiens, UniProt P10635); assay: Inhibition of recombinant CYP2D6 (unknown origin) by fluorescence-based assay; format: ADME; method in brief: as §2
[7] = target: Voltage-gated inwardly rectifying potassium channel KCNH2 (Homo sapiens, UniProt Q12809); assay: Inhibition of human ERG expressed in HEK293 cells by patch clamp assay; format: cell-based
[8] = Cmax in CD-1 mouse at 1 mg/kg, iv administered as single dose measured up to 24 hrs; format: ADME, organism-based; parameters: route intravenous, dose 1 mg/kg, time <=24; conditions: in vivo
Method in brief: (§3)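 Male CD-1 mice, 6–8 weeks old, single dose by tail vein (1 mg/kg, 3% NMP/45% PEG300/12% ethanol/40% water) or oral gavage (5 mg/kg, 5% NMP/95% PEG300). Retro-orbital plasma sampled 0.083 (iv only) to 24 h, n=3/timepoint, and analysed by HPLC/MS/MS. Non-compartmental analysis. Half-life taken from the terminal phase using ≥3 non-zero points after Tmax.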

[9] = Tmax in CD-1 mouse at 1 mg/kg, iv administered as single dose measured up to 24 hrs; format: ADME, organism-based; conditions: in vivo
Method in brief: (§4)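 Male CD-1 mice, 6–8 weeks old, single tail-vein dose in 3% NMP/45% PEG300/12% ethanol/40% sterile water. Retro-orbital plasma (K3EDTA) taken at 0.083, 0.25, 0.5, 1, 2, 4, 8 and 24 h, n=3/timepoint, analysed by HPLC/MS/MS. Non-compartmental analysis (Model 201, uniform weighting); Tmax read directly from the data.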

[10] = Half life in CD-1 mouse at 1 mg/kg, iv administered as single dose measured up to 24 hrs; format: ADME, organism-based; conditions: mouse, in vivo, 1 mg/kg, 24 h; method in brief: as §3
[11] = AUClast in CD-1 mouse at 1 mg/kg, iv administered as single dose measured up to 24 hrs; format: ADME, organism-based; parameters: route intravenous, dose 1 mg/kg, time <=24; conditions: in vivo; method in brief: as §3
[12] = Volume of distribution at steady state in CD-1 mouse at 1 mg/kg, iv administered as single dose measured up to 24 hrs; format: ADME, organism-based; conditions: in vivo; method in brief: as §4
[13] = Ratio of drug concentration in CD-1 mouse brain to plasma at 0.4 mg/kg, iv measured after 1 hr; format: ADME, organism-based
[14] = Ratio of drug concentration in CD-1 mouse brain to plasma at 5 mg/kg, po measured after 1 hr; format: ADME, organism-based
Method in brief: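 Male CD-1 mice dosed once iv (1 mg/kg) or by oral gavage (5 mg/kg). Brain and plasma collected 1 h post dose (n=3/timepoint). Drug levels by HPLC/MS/MS; brain/plasma ratio calculated from these levels.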

[15] = Cmax in CD-1 mouse at 5 mg/kg, po administered as single dose measured up to 24 hrs; format: ADME, organism-based; parameters: route oral, dose 5 mg/kg, time <=24; conditions: in vivo; method in brief: as §3
[16] = Tmax in CD-1 mouse at 5 mg/kg, po administered as single dose measured up to 24 hrs; format: ADME, organism-based; conditions: in vivo
Method in brief: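 Male CD-1 mice, 6–8 weeks old, single oral gavage dose in 5% NMP/95% PEG300. Plasma (K3EDTA, retro-orbital, under isoflurane) taken at 0.25, 0.5, 1, 2, 4, 8 and 24 h, n=3/timepoint, analysed by HPLC/MS/MS. Non-compartmental extravascular analysis (Model 200); Tmax taken directly from the data.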

[17] = AUClast in CD-1 mouse at 5 mg/kg, po administered as single dose measured up to 24 hrs; format: ADME, organism-based; parameters: route oral, dose 5 mg/kg, time <=24; conditions: in vivo; method in brief: as §3
[18] = Oral bioavailability in CD-1 mouse at 5 mg/kg administered as single dose measured up to 24 hrs; format: ADME, organism-based; conditions: in vivo
Method in brief: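 CD-1 mouse PK after single iv (1 mg/kg) and oral gavage (5 mg/kg) dosing, with plasma sampled to 24 h (n=3/timepoint) and measured by HPLC/MS/MS. F(%) = (AUC0-inf po × Dose iv)/(AUC0-inf iv × Dose po) × 100.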

[19] = Apparent permeability from apical to basolateral membrane in MDCK-MDR1 cells; format: ADME, cell-based, Canis lupus familiaris; conditions: dog
Method in brief: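 Apical-to-basolateral apparent permeability (×10⁻⁶ cm/s) measured across MDR1-MDCK cell monolayers.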

[20] = Efflux ratio of apparent permeability from basolateral to apical membrane over apical to basolateral membrane in MDCK-MDR1 cells; format: ADME, cell-based, Canis lupus familiaris; conditions: dog
Method in brief: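 Calculated as B-A/A-B apparent permeability ratio across MDR1-MDCK cell monolayers; A-B permeability expressed as ×10⁻⁶ cm/s.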

[21] = Half life in CD-1 mouse at 5 mg/kg, po administered as single dose measured up to 24 hrs; format: ADME, organism-based; conditions: in vivo; method in brief: as §3
[22] = AUC infinity in CD-1 mouse at 1 mg/kg, iv administered as single dose measured up to 24 hrs; format: ADME, organism-based; parameters: route intravenous, dose 1 mg/kg, time <=24; conditions: in vivo; method in brief: as §3
[23] = AUC infinity in CD-1 mouse at 5 mg/kg, po administered as single dose measured up to 24 hrs; format: ADME, organism-based; parameters: route oral, dose 5 mg/kg, time <=24; conditions: in vivo; method in brief: as §3

Cytochrome P450 2D6, sequence (P10635 whole entry): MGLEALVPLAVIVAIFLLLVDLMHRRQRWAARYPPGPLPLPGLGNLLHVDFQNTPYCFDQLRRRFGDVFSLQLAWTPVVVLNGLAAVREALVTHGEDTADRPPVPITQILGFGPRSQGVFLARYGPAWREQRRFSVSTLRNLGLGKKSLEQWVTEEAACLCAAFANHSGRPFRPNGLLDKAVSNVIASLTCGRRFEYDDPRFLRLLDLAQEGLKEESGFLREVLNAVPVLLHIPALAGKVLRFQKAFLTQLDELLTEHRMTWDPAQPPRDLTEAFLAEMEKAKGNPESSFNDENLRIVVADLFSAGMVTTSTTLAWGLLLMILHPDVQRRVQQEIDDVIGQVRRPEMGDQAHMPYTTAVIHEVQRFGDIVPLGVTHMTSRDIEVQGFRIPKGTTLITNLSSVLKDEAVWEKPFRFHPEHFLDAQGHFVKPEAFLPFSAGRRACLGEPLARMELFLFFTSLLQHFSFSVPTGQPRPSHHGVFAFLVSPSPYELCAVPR
Cytochrome P450 3A4, sequence (P08684 whole entry): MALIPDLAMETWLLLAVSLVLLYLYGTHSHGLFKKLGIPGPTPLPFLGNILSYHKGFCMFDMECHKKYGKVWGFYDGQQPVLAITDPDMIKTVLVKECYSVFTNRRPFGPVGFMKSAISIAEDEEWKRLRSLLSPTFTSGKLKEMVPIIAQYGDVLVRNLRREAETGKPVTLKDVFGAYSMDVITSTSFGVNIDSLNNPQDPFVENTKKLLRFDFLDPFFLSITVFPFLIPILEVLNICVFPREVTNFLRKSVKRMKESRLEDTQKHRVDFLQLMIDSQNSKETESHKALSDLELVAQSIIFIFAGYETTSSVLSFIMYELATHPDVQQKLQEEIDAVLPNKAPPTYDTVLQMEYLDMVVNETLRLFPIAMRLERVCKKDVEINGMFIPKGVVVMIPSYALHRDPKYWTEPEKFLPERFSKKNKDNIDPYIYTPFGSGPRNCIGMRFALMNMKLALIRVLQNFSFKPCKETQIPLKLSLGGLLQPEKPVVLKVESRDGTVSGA
Cytochrome P450 2C9, sequence (P11712 whole entry): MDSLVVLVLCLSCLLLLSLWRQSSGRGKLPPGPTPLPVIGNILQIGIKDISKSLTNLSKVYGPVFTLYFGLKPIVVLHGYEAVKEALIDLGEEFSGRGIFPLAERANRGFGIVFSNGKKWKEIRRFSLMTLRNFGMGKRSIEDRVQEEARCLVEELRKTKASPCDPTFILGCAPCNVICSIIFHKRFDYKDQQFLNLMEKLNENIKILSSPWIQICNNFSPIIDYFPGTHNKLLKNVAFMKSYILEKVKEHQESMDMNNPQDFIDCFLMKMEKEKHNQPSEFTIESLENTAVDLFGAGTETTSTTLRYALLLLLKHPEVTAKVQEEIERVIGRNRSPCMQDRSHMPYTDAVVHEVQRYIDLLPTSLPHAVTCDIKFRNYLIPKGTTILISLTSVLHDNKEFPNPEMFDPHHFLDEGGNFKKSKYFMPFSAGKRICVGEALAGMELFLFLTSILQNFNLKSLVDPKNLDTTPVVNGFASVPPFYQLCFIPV
Cytochrome P450 2C19, sequence (P33261 whole entry): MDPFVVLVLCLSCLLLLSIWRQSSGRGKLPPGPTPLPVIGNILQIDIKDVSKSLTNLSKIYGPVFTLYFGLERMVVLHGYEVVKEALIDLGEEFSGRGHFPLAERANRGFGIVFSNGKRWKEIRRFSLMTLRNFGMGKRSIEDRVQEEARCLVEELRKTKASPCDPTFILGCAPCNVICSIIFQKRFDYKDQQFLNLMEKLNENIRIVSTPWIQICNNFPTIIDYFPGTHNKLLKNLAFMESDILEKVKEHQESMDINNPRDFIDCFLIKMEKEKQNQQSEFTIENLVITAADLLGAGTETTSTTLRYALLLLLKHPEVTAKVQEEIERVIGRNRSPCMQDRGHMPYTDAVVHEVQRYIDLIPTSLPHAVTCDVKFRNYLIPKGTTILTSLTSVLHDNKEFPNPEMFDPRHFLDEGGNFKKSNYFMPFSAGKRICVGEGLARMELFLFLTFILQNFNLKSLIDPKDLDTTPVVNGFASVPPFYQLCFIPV
Voltage-gated inwardly rectifying potassium channel KCNH2, sequence (Q12809 whole entry): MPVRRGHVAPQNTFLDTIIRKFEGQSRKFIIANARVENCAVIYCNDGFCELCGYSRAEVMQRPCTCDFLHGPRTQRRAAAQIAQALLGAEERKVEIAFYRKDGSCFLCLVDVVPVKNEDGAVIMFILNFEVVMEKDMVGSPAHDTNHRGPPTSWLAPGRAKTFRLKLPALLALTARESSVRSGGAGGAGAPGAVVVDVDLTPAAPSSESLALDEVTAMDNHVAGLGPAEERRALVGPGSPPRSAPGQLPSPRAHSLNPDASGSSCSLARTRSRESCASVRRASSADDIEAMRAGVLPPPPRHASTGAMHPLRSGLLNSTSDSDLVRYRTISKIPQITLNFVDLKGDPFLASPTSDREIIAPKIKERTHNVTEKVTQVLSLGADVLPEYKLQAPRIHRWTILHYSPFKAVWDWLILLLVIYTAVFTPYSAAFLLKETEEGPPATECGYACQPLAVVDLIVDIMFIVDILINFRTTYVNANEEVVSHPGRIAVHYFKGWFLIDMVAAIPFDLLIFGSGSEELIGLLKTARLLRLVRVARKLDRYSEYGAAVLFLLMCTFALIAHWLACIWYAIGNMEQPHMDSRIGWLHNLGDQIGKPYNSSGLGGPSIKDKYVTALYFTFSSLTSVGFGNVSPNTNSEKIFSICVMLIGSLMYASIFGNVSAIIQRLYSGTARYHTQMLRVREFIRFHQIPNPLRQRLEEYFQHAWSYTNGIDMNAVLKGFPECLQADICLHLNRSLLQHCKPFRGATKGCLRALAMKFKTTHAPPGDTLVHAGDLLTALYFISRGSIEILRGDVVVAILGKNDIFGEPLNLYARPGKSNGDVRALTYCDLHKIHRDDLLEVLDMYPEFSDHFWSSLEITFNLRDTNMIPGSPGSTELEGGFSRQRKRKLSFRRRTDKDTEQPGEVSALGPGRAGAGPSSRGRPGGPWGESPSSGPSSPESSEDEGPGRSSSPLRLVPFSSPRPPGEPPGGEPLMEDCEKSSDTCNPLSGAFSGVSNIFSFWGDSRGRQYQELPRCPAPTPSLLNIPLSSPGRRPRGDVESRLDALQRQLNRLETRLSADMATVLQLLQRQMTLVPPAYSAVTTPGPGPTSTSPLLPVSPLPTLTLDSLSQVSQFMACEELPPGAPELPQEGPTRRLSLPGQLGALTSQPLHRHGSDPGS

SMILES	solubility kinetic [2] [µM]	IC50 (Gamma-secretase [3]) [µM]	Stabilty [4] [%]	Stabilty [5] [%]	Stabilty [6] [%]	IC50 (Cytochrome P450 3A4) [µM]	IC50 (Cytochrome P450 1A2) [µM]	IC50 (Cytochrome P450 2C9) [µM]	IC50 (Cytochrome P450 2C19) [µM]	IC50 (Cytochrome P450 2D6) [µM]	IC50 [7] [µM]	Cmax [8] [ng/mL]	Tmax [9] [min]	t1/2 [10] [h]	AUClast [11] [ng·h/mL]	Vdss [12] [L/kg]	BPR [13]	BPR [14]	Cmax [15] [ng/mL]	Papp [19]	also measured
C[C@H](NC(=O)Cc1cc(F)cc(F)c1)C(=O)N[C@H](C(=O)OC(C)(C)C)c1ccccc1	–	–	–	–	–	–	–	–	–	–	–	–	–	–	–	–	–	–	–	–	inhibition (INH) (Gamma-secretase [1]): Active
COc1nc(-c2csc(Nc3c4c(nn3C)CCC4)n2)ccc1-n1cnc(C)c1	44 (≈ 17.9 µg/mL)	0.08	76	71	75	4.5	> 100	> 100	37	> 100	0.92	478	4.98	1.9	723	3.18	0.21	0.22	580	22.3 10^-6 cm/s	Tmax [16]: 1 h; AUClast [17]: 2700 ng·h/mL; F [18]: 74.6%; Ratio [20]: 1.9; t1/2 [21]: 1.6 h
COc1nc(-c2csc(Nc3c4c(nn3C(C)(C)C)CCCC4)n2)ccc1-n1cnc(C)c1	34 (≈ 15.8 µg/mL)	0.071	19	63	23	5.3	9.1	47	12	> 100	7.18	–	–	–	–	–	–	–	–	14.8 10^-6 cm/s	Ratio [20]: 0.9
CCn1nc(C2(C)CC2)cc1Nc1nc(-c2ccc(-n3cnc(C)c3)c(OC)n2)cs1	6.7 (≈ 2.92 µg/mL)	0.032	67	73	81	4.1	> 100	> 100	> 100	> 100	12.3	384	4.98	3.84	1247	3.609	0.62	0.57	592	18.5 10^-6 cm/s	AUC [22]: 1378 ng·h/mL; Tmax [16]: 2 h; AUClast [17]: 3976 ng·h/mL; F [18]: 63.8%; Ratio [20]: 1.3
CCn1nc(C(F)(F)F)cc1Nc1nc(-c2ccc(-n3cnc(C)c3)c(OC)n2)cs1	15 (≈ 6.74 µg/mL)	0.058	84	96	71	5.3	9.1	47	12	> 100	–	359	4.98	1.6	605	3.64	0.73	0.62	470	23.3 10^-6 cm/s	AUC [22]: 623 ng·h/mL; Tmax [16]: 1 h; AUClast [17]: 1727 ng·h/mL; AUC [23]: 2369 ng·h/mL; F [18]: 76%
